Wee1 degr inh: inhibitors of human Wee1 degradation | P30291 | HeLa Luc-Wee1K328M stability, luciferase luminescence; 100% = proteasome inhibitor MG132 effect | reporter increase, % at 5 µM | actives 1.2% (n = 220,000);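 active = activation above the mean of all tested compounds plus 3 SD, set per screening run, cut at about 8.8% in these data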;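 also: cells exposed to compound for 20 h before luminescence read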
Runt-CBFb FRET: Runt domain-CBFb interaction inhibition; Q01196+Q13951; Cerulean-Runt/Venus-CBFb FRET ratio 530/480, 1 h; inhibition, % at 20 µM; actives 0.46% (n = 220,000); AID 1496;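 active = inhibition over about 50% at 20 µM in the single-dose screen, limit read from the data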
Target sequence (Q01196 whole entry, looked up, the tested form may be a part): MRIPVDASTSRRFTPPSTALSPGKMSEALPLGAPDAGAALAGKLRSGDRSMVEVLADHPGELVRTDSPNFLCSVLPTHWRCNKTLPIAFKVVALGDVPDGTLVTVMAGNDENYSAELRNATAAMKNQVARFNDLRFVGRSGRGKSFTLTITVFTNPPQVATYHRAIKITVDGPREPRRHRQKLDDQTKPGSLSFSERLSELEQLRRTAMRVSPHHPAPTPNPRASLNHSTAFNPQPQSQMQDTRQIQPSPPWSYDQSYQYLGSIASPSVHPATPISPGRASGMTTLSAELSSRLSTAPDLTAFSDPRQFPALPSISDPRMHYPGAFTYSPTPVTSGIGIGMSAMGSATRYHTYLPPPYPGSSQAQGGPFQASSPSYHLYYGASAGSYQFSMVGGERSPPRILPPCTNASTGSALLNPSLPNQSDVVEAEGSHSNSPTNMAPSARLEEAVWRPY
Target sequence (Q13951 whole entry, looked up, the tested form may be a part): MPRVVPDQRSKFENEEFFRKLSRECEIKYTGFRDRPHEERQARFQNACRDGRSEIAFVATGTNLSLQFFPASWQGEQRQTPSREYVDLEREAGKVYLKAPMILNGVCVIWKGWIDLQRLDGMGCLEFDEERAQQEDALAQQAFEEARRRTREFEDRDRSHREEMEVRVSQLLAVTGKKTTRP
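System: Cerulean-labeled Runt domain protein | Quantity: 100 nM of each labeled protein | Schedule: 1 h compound exposure, room temperature | Detection: Fluorescence energy transfer, 422 nm excitation, 530/480 nm emission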
AI-2 QS modul: modulators of Vibrio harveyi AI-2 quorum sensing system; AID 2094; activity change, % at 7.5 µM; Vibrio harveyi JMH597 AI-2 luminescence/OD600 ratio, 9 h; active compounds read low; strain lacks LuxN and CqsS sensors; 0 = neutral-control median; actives 0.4% (n = 300,000); in the data active = activity change below about -75%, passing the limit was not always enough; inconclusive = no clear call, values can overlap the other calls;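 also: luminescence divided by OD600 gain over 9 h not by final OD600 alone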
KLK7 zymogen act: activators of human kallikrein-7 zymogen; purified proKLK7, EDANS-DABCYL substrate fluorescence; 100% is mature enzyme control, 0% vehicle; AID 652039; actives 0.9% (n = 370,000); P49862; activation, % at 7 µM;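 active = activation above the mean of all tested compounds plus 3 SD, computed per campaign excluding outliers beyond control limits, cut at about 13% in these data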
Runt-SMMHC FRET: inhibitors of human RUNX1 Runt domain binding to CBFb-SMMHC; Cerulean-Runt/Venus-CBFb-SMMHC FRET ratio 530/480, 1 h; inhibition, % at 20 µM; actives 0.74% (n = 220,000);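 active = mean inhibition across duplicate retests at 20 µM reaching about 50%, limit read from the data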;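 also: inhibitors lower the FRET ratio by blocking Runt binding to CBFb-SMMHC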
RanGTP-Imp inh: disruptors of Ran-importin-beta complex formation – biochemical, FRET, CFP-Ran, YFP-importin-beta, homogeneous, primary screen | inhibition, % (test concentration not listed) | cell-free CFP-Ran/YFP-importin-beta FRET ratio | actives 1.1% (n = 300,000);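 active = more than half of the replicate wells show a fall in the fluorescence ratio signal beyond about 16%, limit read from the data, passing the limit was not always enough; inconclusive = exactly half of the replicate wells pass the set limit; inactive = fewer than half of replicates pass the limit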
Wee1 stab conf: confirmation of human Wee1 degradation inhibitors; shares compounds with Wee1 degr inh; HeLa Luc-Wee1K328M degradation, luminescence; vehicle 0%, proteasome-blocked wells 100%; activation, % at 5 µM; actives 4% (n = 1,100); AID 1410; in the data active = activation above about 8.9%
Numbers stand for hits; n = inactive; u = inconclusive; x = no result given. Shown are actives, neighbours in structure and some others; about 2.9% of the full set was active somewhere.

SMILES	Wee1 degr inh	Runt-CBFb FRET	AI-2 QS modul	KLK7 zymogen act	Runt-SMMHC FRET	RanGTP-Imp inh	Wee1 stab conf
COc1cc(NC(=O)Cn2ccsc2=N)cc(OC)c1	13	n	n	n	n	n	n
Cc1ccsc1/C=C1\CCc2ccccc2C1=O	16.0	n	n	n	n	n	n
COc1ccc2nc(Nc3nc(C)c(C(C)=O)s3)sc2c1	11.7	n	n	n	n	18.1	n
COc1cc2cc(NC(C)=O)cc(NCc3ccccc3)c2cc1OC	x	x	n	n	x	n	x
CC1c2ccsc2CCN1C(=O)NC(=O)c1ccc(Cl)cc1 (configuration not stated)	14	n	n	n	n	n	n
CC(C)(C)c1ccc(S(=O)(=O)NCC(=O)N2CCCC2)cc1	x	x	n	n	x	n	x
O=C(COC(=O)c1cc(=O)c2ccccc2o1)NC1CCCCC1	17	n	n	n	n	n	n
O=C(N/N=C/c1ccc(Cl)cc1)c1cc2c(s1)-c1ccccc1CC2	26	n	n	n	n	n	n
COc1cccc2cc(C(C)N(CCCN3CCOCC3)C(=S)Nc3ccc(C)c(C)c3)oc12 (configuration not stated)	32.8	n	n	n	n	n	n
CCOC(=O)c1cnn(-c2cc(C)cc(C)c2)c1N	n	n	n	n	n	n	x
CC1CC(C)CN(C(=O)Nc2ccccc2F)C1 (configuration not stated)	19	n	n	n	n	n	n
O=C1NC(c2cc(Cl)cc([N+](=O)[O-])c2O)Nc2ccccc21 (configuration not stated)	n	n	u	n	n	n	x
O=C(/C=C(\Nc1cccc(F)c1)c1ccccc1)c1ccccc1	x	x	x	n	x	x	x
COc1cccc2cc(C(C)N(CCCN3CCOCC3)C(=S)Nc3cc(C)ccc3C)oc12 (configuration not stated)	13.6	n	n	n	n	n	n
Cc1ccc(NC(=O)Nc2ccc(Cl)cn2)cc1	11.0	n	n	n	n	n	n
c1ccc(SCc2cn3cccnc3n2)nc1	n	n	n	n	n	n	x
O=C(CN1N=C(c2ccc(Cl)cc2)CCC1=O)NCc1cccs1	12	n	n	x	n	n	n
CCOC(=O)CSc1nc2cc(C(F)(F)F)cnc2n1C	11	n	n	n	n	n	n
C#CCSc1n[nH]c(=O)n1-c1cccc(C(F)(F)F)c1	n	n	n	n	n	n	x
CCCn1ncc(CN2CCN(Cc3ccc(C)o3)C(CCO)C2)c1C (configuration not stated)	11.2	n	n	n	n	n	n
CC(C)(C)C(=O)c1c(N)[nH]c(C(=O)c2ccccc2)c1-c1ccc([N+](=O)[O-])cc1	x	x	x	n	x	x	x
OCCN(CCO)c1ncnc2c1sc1nc(N3CCOCC3)c3c(c12)CCCC3	14	n	n	n	n	n	n
O=C(CCSCc1ccccc1F)NCc1cccs1	11	n	n	n	n	n	n
Cn1cccc1/C=C1\SC(=S)N(NC(=O)c2ccc(F)cc2)C1=O	n	n	n	n	n	n	x
CCOC(=O)C1=C(C)NC(=S)NC1/C=C/c1ccccc1 (configuration not stated)	16.0	n	n	n	n	n	n
CCCn1cc(CN2CCN(Cc3ccc(C)o3)C(CCO)C2)c(C)n1 (configuration not stated)	n	n	n	n	n	n	x
NC(=O)c1ncn([C@@H]2O[C@H](CNCc3cccc(OC4CCCC4)c3)[C@@H](O)[C@H]2O)n1	x	x	x	n	x	x	x
O=C(CN1C(=O)c2ccccc2C1=O)Nc1ccccc1	x	x	n	n	x	n	x
COc1ccc(OCCCC(=O)OC(C)C(=O)Nc2cccc(C(C)=O)c2)cc1 (configuration not stated)	x	x	n	n	x	n	x
COc1ccc(NS(=O)(=O)c2cc(NC(=O)c3ccccc3F)ccc2N2CCCC2)cc1	14	n	n	n	n	n	n

Screening results deposited in PubChem BioAssay by several laboratories.
